Measured values as given in PMC5648746 (Clinical Pharmacokinetics, 2017).

Legend:
[1] = Individual predicted exposure; assay type: in vivo, human; settings: oral ixazomib; figure value with 95% CI
[2] = previous population PK analysis, four phase I studies; cited from earlier work
[3] = cited from earlier work
[4] = cited from earlier work; remark: listed apart in the source
[5] = test system: patients with multiple myeloma; settings: ixazomib plus lenalidomide-dexamethasone vs placebo plus lenalidomide-dexamethasone, TOURMALINE-MM1; cited from earlier work
[6] = Western patients, weekly dose; cited from earlier work
[7] = after a high-calorie high-fat meal; cited from earlier work
[8] = single oral dose of radio-labelled ixazomib, five patients with advanced cancer; cited from earlier work
[9] = test system: human cDNA-expressed CYP isozymes; settings: clinically relevant ixazomib concentrations; cited from earlier work
[10] = Population pharmacokinetic analysis; assay type: in vivo, human
In short: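 Plasma from 755 adults with advanced haematologic or non-haematologic malignancies given oral (BSA-based or fixed) or IV (BSA-based) doses, weekly (28-day cycle) or twice-weekly (21-day cycle); sampled pre-dose and post-dose. LC-MS/MS with 13C9-labelled internal standard, linear 0.5–500 ng/mL. Three-compartment model, first-order absorption with lag; additive log-scale residual error; stepwise covariate selection, p = 0.01 plus ≥10% variance reduction.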

[11] = typical (population) parameter estimates

CC(C)C[C@H](NC(=O)CNC(=O)c1cc(Cl)ccc1Cl)B(O)O [ixazomib]
Percent change in mean AUC∞, Asian race relative to White race [1]: 35%
Estimated absolute bioavailability [2]: 60%
Dose dependence of exposure (AUC) [3]: dose-proportional increases in exposure
Accumulation ratio for AUC ([3]; once-weekly repeat-dose administration): approximately 2
Median time to maximum plasma concentration ([3]; post-dose, oral): 1 h
Decrease in systemic exposure (AUC) of ixazomib with rifampin ([4]; co-administration of strong pleiotropic PXR-mediated inducer rifampin): 74%
Effect of the strong CYP3A inhibitor clarithromycin on ixazomib pharmacokinetics ([4]; controlled phase I clinical study): absence of an effect
Improvement in progression-free survival [5]: 35%
Maximum tolerated dose [6]: 5.5 mg
Reduction in peak plasma concentration with food [7]: 69%
Reduction in total systemic exposure (AUC) with food [7]: 28%
Administered radioactivity excreted in feces [8]: 22%
Administered radioactivity excreted in urine [8]: 62%
Contribution of specific CYP isozymes to ixazomib metabolism [9]: no specific CYP isozyme predominantly contributed
Inter-individual variability on log CL ([10]; % coefficient of variation): 44%
Inter-individual variability on log F ([10]; % coefficient of variation): 73%
Inter-individual variability on log V4 ([10]; % coefficient of variation): 79%
Change in V4 at the 5th percentile of BSA relative to median BSA ([10]; BSA 1.5 m^2 vs median 1.87 m^2): −37%
Change in V4 at the 95th percentile of BSA relative to median BSA ([10]; BSA 2.25 m^2 vs median 1.87 m^2): +46%
Impact of BSA on CL ([10]; BSA had a small effect on V4): did not impact CL
Effect of age on ixazomib PK parameters ([10]; age 23–91 years): not found to have a clinically relevant effect
Correlation between log CL and log F (random effects) ([10]; coefficient of correlation): 82%
Impact of BSA on V4 (V4[BSA]), estimate ([10]; covariate coefficient of power function): 2.06
Absorption lag time (TLAG), untransformed parameter ([10]; final model): 13 min
Absorption rate constant (Ka), untransformed parameter ([10]; final model): 0.34 h⁻¹
Volume of the first peripheral compartment (V3), untransformed parameter ([10]; final model): 309 L
Volume of the second peripheral compartment (V4), untransformed parameter ([10]; final model, at median BSA): 205 L
Impact of CrCl and total bilirubin on ixazomib pharmacokinetics ([10]; mild or moderate renal impairment (CrCl 30–90 mL/min), mild hepatic impairment): neither CrCl nor total bilirubin had any clinically relevant impact
Absorption rate constant (log Ka), estimate ([10]; raw NONMEM estimate, log scale): −1.09
Volume of the first peripheral compartment (log V3), estimate ([10]; raw NONMEM estimate, log scale): 5.73
Volume of the second peripheral compartment (log V4), estimate ([10]; raw NONMEM estimate, log scale): 5.32
Population estimate of steady-state volume of distribution [10, 11]: 527 L
Population estimate of t1/2,γ [10, 11]: 224 h
